Measurements reported in publication PMC10091778 (Drug Development Research, 2022).

Experiments:
[1] = system: Hep3B hepatocellular carcinoma cells; settings: 35 µM for 24 h; ref Lu et al., 2022; cited from earlier work
[2] = system: 4T1, A549, and HL‐60 cells; format: cell-based; settings: resazurin assay, 72 h, up to 50 µM, three cancer cell lines
In short: (§1)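 Cells were seeded in 96-well plates (4T1 10,000, A549 10,000, HL-60 20,000 per well), with adherent lines settling overnight. Test compound came from a 10 mM DMSO stock, serially diluted in medium to 1.56–50 µM (some 39 nM–12.5 µM), for 72 h; three biological replicates. Resazurin (0.15 mg/ml stock, 20 µl per 100 µl) ran 2 h at 37 °C, read at 530/580 nm. Viability was set against untreated and blank wells; IC50 from curves.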

HL‐60 cells [3] = test: Annexin V / propidium iodide flow cytometry; format: cell-based, human; settings: 6 µM, 24 h, mean ± SD; for Early apoptotic cells (AnnV+/PI−): untreated 1.9 ± 0.5%; for Late apoptotic cells (AnnV+/PI+): untreated 9.5 ± 2.7%; for Living cells (AnnV−/PI−): untreated 85 ± 3.9%; for Necrotic cells (AnnV−/PI+): untreated 3.6 ± 1.6%
In short: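 HL-60 cells (100,000) were treated for 24 h at 1, 3 or 6 µM, then resuspended in Annexin V binding buffer (0.01 M HEPES, 0.14 M NaCl, 2.5 mM CaCl2). Annexin V-Alexa 488 was added for 15 min in the dark at room temperature, then PI (10 µg/ml). Quadrant percentages were taken by flow cytometry; three biological replicates, mean ± SD; two-tailed t test against untreated.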

HL‐60 cells [4] = test: Mitochondrial membrane depolarization by JC-1 staining; format: cell-based, human; settings: 16 h, untreated 7.6 ± 0.6%; for Cells with green JC‐1 accumulation (depolarized MMP): 3 µM; for Cells with green JC‐1 monomers (depolarized MMP): 6 µM
[5] = system: HL‐60 human acute promyelocytic leukemia cells; test: Resazurin cell viability assay on HL-60 cells; format: cell-based; settings: HL-60, 72 h, read-out: IC50 HL‐60
In short: as §1

[6] = system: 4T1 murine triple negative breast cancer cells; test: Resazurin cell viability assay on 4T1 cells; format: cell-based; settings: Mus musculus, 4T1, 72 h, read-out: IC50 4T1
In short: as §1

HL‐60 cells [7] = test: Cell cycle analysis by flow cytometry; format: cell-based, human; settings: 72 h; for Cells in G2/M phase: untreated 17.3 ± 1.7%
HL‐60 cells [8] = test: Sub-G1 DNA fragmentation analysis by flow cytometry; format: cell-based, human; settings: 6 µM, 72 h; mean ± SD; untreated 11.7 ± 1.2%
[9] = system: 4T1 breast carcinoma cells; test: 4T1 murine breast cancer model; format: in vivo, BALB/c mice; settings: 27th day; 60 mg/kg daily i.p.; mean ± SEM, n = 10; untreated 768 ± 134
[10] = system: colorectal cancer cell line HCT‐116; settings: read-out: IC50 HCT‐116; antiproliferative; ref Han et al., 2022; cited from earlier work
[11] = system: A431 epidermoid carcinoma cancer cell line; settings: 15 µM treatment; ref LaBarbera et al., 2009; cited from earlier work

Compound	Cytotoxic / antiproliferative activity in words [2]	Early apoptotic cells (AnnV+/PI−) (HL‐60 cells [3])	Late apoptotic cells (AnnV+/PI+) (HL‐60 cells [3])	Living cells (AnnV−/PI−) (HL‐60 cells [3])	Cells with green JC‐1 accumulation (depolarized MMP) (HL‐60 cells [4])	Cells with green JC‐1 monomers (depolarized MMP) (HL‐60 cells [4])	IC50 [5]	IC50 [6]	DNA fragmentation (sub‐G1 population) of HL‐60 cells (HL‐60 cells [8])	Necrotic cells (AnnV−/PI+) (HL‐60 cells [3])	IC50 [10]	also measured
C=CC(C)(CC/C=C(\C)CCC=C(C)C)S(=O)(=O)CCN=C(N)N (stereo not drawn) [(−)‐Agelasidine A]	–	–	–	–	–	–	–	–	–	–	–	Apoptosis and mitochondrial effect in Hep3B, in words [1]: Annexin V+ apoptosis and mitochondrial membrane depolarization
Nc1nc(-c2cccc(NC(=O)c3cc4cc(F)ccc4[nH]3)c2)c(C(=O)c2ccccc2)[nH]1 [Compound 23, N‐(3‐(2‐amino‐5‐benzoyl‐1H‐imidazol‐4‐yl)phenyl)‐5‐fluoro‐1H‐indole‐2‐carboxamide]	hampered the viability of all three tested cell lines	3.2 ± 0.7%	15.5 ± 3.9%	76.8 ± 3.5%	9.1 ± 0.2%	13.4 ± 0.8%	5.21 µM	9.05 µM	22.9 ± 1.2%	–	–	Cells in G2/M phase (HL‐60 cells [7]; 3 µM): 22.4 ± 1.6%; Cells in G2/M phase (HL‐60 cells [7]; 6 µM): 39.2 ± 3.1%; Effect on cell cycle distribution, in words (HL‐60 cells [7]): significantly disturbed cell cycle distribution
COc1ccc2[nH]c(C(=O)Nc3cccc(-c4nc(N)[nH]c4C(=O)c4ccccc4)c3)cc2c1 [Compound 27, N‐(3‐(2‐amino‐5‐benzoyl‐1H‐imidazol‐4‐yl)phenyl)‐5‐methoxy‐1H‐indole‐2‐carboxamide]	hampered the viability of all three tested cell lines	16.1 ± 0.6%	50.7 ± 0.9%	30.5 ± 0.7%	13.3 ± 1.1%	42.4 ± 0.8%	3.12 µM	11.7 µM	53.8 ± 7.3%	2.5 ± 0.3%	–	–
Nc1nc(-c2cccc(NC(=O)c3cc4cc(Br)ccc4[nH]3)c2)c(C(=O)c2ccccc2)[nH]1 [Compound 28, N‐(3‐(2‐amino‐5‐benzoyl‐1H‐imidazol‐4‐yl)phenyl)‐5‐bromo‐1H‐indole‐2‐carboxamide]	hampered the viability of all three tested cell lines	23.4 ± 1%	43.4 ± 1.2%	31.1 ± 0.8%	10.4 ± 0.2%	50.3 ± 0.7%	2.91 µM	13 µM	56.5 ± 2.8%	2.1 ± 0.4%	–	Cells in G2/M phase (HL‐60 cells [7]; 3 µM): 21.0 ± 0.5%; Effect on cell cycle distribution, in words (HL‐60 cells [7]): significantly disturbed cell cycle distribution
Nc1nc(-c2cccc(NC(=O)c3cc4cc(Cl)ccc4[nH]3)c2)c(C(=O)c2ccccc2)[nH]1 [Compound 29, N‐(3‐(2‐amino‐5‐benzoyl‐1H‐imidazol‐4‐yl)phenyl)‐5‐chloro‐1H‐indole‐2‐carboxamide]	hampered the viability of all three tested cell lines	11.4 ± 1.1%	44.7 ± 4.8%	37.8 ± 4.6%	9.4 ± 1.1%	29.7 ± 2.1%	4.03 µM	3.1 µM	64.3 ± 2.1%	5.9 ± 1.1%	–	4T1 tumor volume [9]: 443 ± 54 mm^3
Hemimycalin C	–	–	–	–	–	–	–	–	–	–	18.6 µM	–
Hemimycalin D	–	–	–	–	–	–	–	–	–	–	17.1 µM	–
Hemimycalin E	–	–	–	–	–	–	–	–	–	–	8.6 µM	–
Naamidine A	–	–	–	–	–	–	–	–	–	–	–	Apoptotic effect in A431, in words [11]: apoptotic effects
